From ChEMBL document CHEMBL1155452, “Oncocin (VDKPPYLPRPRPPRRIYNR-NH2): a novel antibacterial peptide optimized against gram-negative human pathogens” (J Med Chem, 2010)

Tests used:
Escherichia coli = test: Antibacterial activity against Escherichia coli BL21 AI after 20 hrs by broth microdilution assay; type: functional
In short: (§1)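 Nutrient-broth overnight cultures diluted in 1% TSB; E. coli BL21AI 7.5 × 10^5 cells/well, M. luteus ATCC 10240 2 × 10^6 cells/well. Peptides serially 2-fold diluted in 1% TSB from 128 to typically 0.5 μg/mL. Incubation at 37 °C; A595 read after 20 ± 2 h. MIC is the lowest concentration with absorbance not above medium only. Triplicate.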

Micrococcus luteus = test: Antibacterial activity against Micrococcus luteus ATCC 10240 after 20 hrs by broth microdilution assay; type: functional; settings: ATCC 10240, 20 h; in short: as §1
SH-SY5Y = test: Cytotoxicity against human SH-SY5Y cells at 600 ug/ml after 24 hrs by MTT assay; type: cell-based
In short: (§2)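 HeLa (1.5 × 10^4/well, seeded overnight) or SH-SY5Y (2 × 10^4/well, differentiated 5 days with 10 μM trans-retinoic acid) in DMEM/Ham's F-12 with 5% or 15% FBS. Peptide added at 600 μg/mL for 24 h at 37 °C, 5% CO2. MTT 0.5 mg/mL for 4 h, then SDS/HCl for 16 h; A590 read against 650 nm. Normalized to PBS (100%); DMSO 12% as positive control.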

HeLa = test: Cytotoxicity against human HeLa cells at 600 ug/ml after 24 hrs by MTT assay; type: cell-based; in short: as §2

MIC (Escherichia coli) [µg/mL] | MIC (Micrococcus luteus) [µg/mL] | Substance | Activity (SH-SY5Y) | Activity (HeLa)
64 | 128 | H-VDKPPYLPRPRPPRRIYN-OH |  | 
128 | 64 | H-VDKPPYLPRPPPPRRIYNNR-OH |  | 
 |  | H-GKPRPYSPRPTSHPRPIRV-OH [DROSOCIN] | Non-toxic | Non-toxic
